Compound activity: PubChem, several laboratories
Rows were chosen to be rich in hits. Some 2.7% of all compounds tested hit in one or more screens of this group.
Yeast growth inh: chemicals that inhibit yeast BB579 growth in restrictive medium (lifespan-shortening candidates) | 0.51% of 140,000 active | AID 804 | inhibition, % at 10 µM | S. cerevisiae BB579 growth, OD615, 48 h;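 active means inhibition above a set limit, 3 SD over the mean compound inhibition, cut at about 44% in these data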
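Test system: S. cerevisiae DeaD strain BB579 yeast; Medium: restrictive CSMM-D medium; Compound: one dose, 10 µM compound with 0.25% DMSO; Incubation: 4 h cell preincubation, 48 h compound exposure, 30 °C humidified; Signal: OD at 615 nm; Benchmarks: amphotericin B at 10 µg/mL as positive control.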
Yeast lifespan up: extends the lifespan of yeast. inhibition of the nicotinamide effect, % at 10 µM. S. cerevisiae growth with nicotinamide, OD615; deaD strain in restrictive glucose medium. 0.68% of 130,000 active;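 active means inhibition above a set limit, placed 3 SD over the median of all compounds, cut at about 26% in these data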
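Test system – modified budding yeast, DeaD strain · Compound – single dose 10 µM compound, 0.25% DMSO · Times – culture preincubation 4 h, compound exposure 48 h, both 30 °C · Detection – optical density (absorbance) at 615 nm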
RAM inhibit: inhibitors of the yeast RAM network | S. cerevisiae dse1pr::URA3 reporter, 5-FOA growth OD615, 2 d; analog-sensitive cbk1-as2 kinase mutant strain | inhibition, % at 50 µM | 1.8% of 190,000 active;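 active means inhibition above a set limit, 3 SD over mean compound inhibition, cut at about 8.4% in these data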;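 further: inhibition rescues growth on 5-FOA so higher OD means more RAM inhibition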
SDO1 yeast rescue: restores growth of sdo1-depleted yeast | S. cerevisiae sdo1-depleted JHY4D growth rescue, OD600 30 h; stronger effect = higher value; pdr5 snq2 efflux-pump mutant strain | z-score at 10 µM | 0.21% of 140,000 active;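 active means z-score above 3 at both the 24 hr and the 30 hr optical density reads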
Large screens that a line does not name were inactive.

Cc1cccc(-n2c(CCn3nc(C)c([N+](=O)[O-])c3C)n[nH]c2=S)c1	none
CC1=NOC(=O)/C1=C\c1ccc(-c2ccc(Cl)cc2Cl)o1	Yeast growth inh 45
CNC(=S)NC1CC2CCCC(C1)N2Cc1ccco1 (stereo not given)	Yeast lifespan up 68
Cc1cnc(NC(=O)CCNC(=O)c2ccc([N+](=O)[O-])cc2)s1	none (no result: Yeast growth inh, Yeast lifespan up, SDO1 yeast rescue)
COC(=O)c1c(NC(=O)c2nc3ccccc3s2)sc2c1CCN(C(C)=O)C2	none
O=[N+]([O-])c1ccccc1/C=C/C=N/Nc1ccc(S(=O)(=O)Nc2ccc(Cl)cc2)cc1[N+](=O)[O-]	none (no result: Yeast growth inh, Yeast lifespan up, SDO1 yeast rescue)
CNC(=O)C1CC(=O)N(CCCc2ccccc2)C(=Nc2ccccc2)S1 (stereo not given)	RAM inhibit 9.0
Cc1ccc(C(=O)NNC(=S)NC(=O)COc2ccccc2)cc1	none
CCN(CC)C(=O)/C(=C/c1cccc([N+](=O)[O-])c1)NC(=O)c1ccco1	none (no result: Yeast growth inh, Yeast lifespan up, SDO1 yeast rescue)
Cc1c(-c2cccc(Cl)c2)nc2ccccc2c1C(=O)OC/C(O)=C(\C#N)c1nc2ccccc2[nH]1	RAM inhibit 11 (no result: Yeast growth inh, Yeast lifespan up, SDO1 yeast rescue)
Fc1ccccc1N1CCN(CCCNc2ccc3nncn3n2)CC1	Yeast lifespan up 27
CC(=O)c1ccc(NC(=O)CCCN2C(=O)/C(=C/C(C)=C/c3ccccc3)SC2=S)cc1	RAM inhibit 10
O=C(CCN1c2ccccc2Sc2ccccc21)Oc1ccccc1	none
CC/C(=N/O)C(=O)c1ccc(Br)cc1	none (no result: Yeast growth inh, Yeast lifespan up, SDO1 yeast rescue)
CC1CCCN(C2=C(Cl)C(=O)N(c3cccc(Cl)c3)C2=O)C1 (stereo not given)	RAM inhibit 10
COC(=O)[C@H](Cc1ccccc1)NC(=O)O[C@@H]1C(=O)c2cc(OC)ccc2O[C@H]1c1ccc(OC)c(Br)c1	RAM inhibit 10.6
CCOC(=O)c1c(-c2ccc(C)o2)csc1NC(=S)NC(=O)c1ccc(F)cc1	RAM inhibit 11
ClCC1CN(Cc2ccccc2Cl)CCO1 (stereo not given)	none (no result: Yeast growth inh, Yeast lifespan up, SDO1 yeast rescue)
CO/N=C/C(=N\Nc1ccc(C)cc1)C(=O)c1ccc(OC)cc1	RAM inhibit 10
CN(C(=O)COc1ncnc2sccc12)c1ccccc1	none (no result: Yeast growth inh, Yeast lifespan up, SDO1 yeast rescue)
COc1ccc(C(=O)NC(=S)NNC(=O)c2ccc(NC(=O)C(C)C)cc2)cc1	Yeast lifespan up 33
C[C@H](NC(=O)c1nc[nH]c1C(=O)NCCCCCNC(=O)OC(C)(C)C)C(=O)OCc1ccccc1	none (no result: Yeast growth inh, Yeast lifespan up, SDO1 yeast rescue)
CCn1c(SCC(=O)Nc2nc3ccc(C)cc3s2)nc2c(c1=O)SC(C)C2 (stereo not given)	RAM inhibit 10
Nc1c(S(=O)(=O)c2cccs2)c2nc3ccccc3nc2n1Cc1cccs1	RAM inhibit 9.1
COc1ccc(C2C=C(c3ccc(Br)s3)Nc3ncnn32)cc1OC (stereo not given)	RAM inhibit 8.4
COc1cccc(-c2ccc(SCc3ccccn3)nn2)c1	none (no result: Yeast growth inh, Yeast lifespan up, SDO1 yeast rescue)
Cc1ccc(C(=O)CC(=O)c2cc(Cl)ccc2O)cc1	RAM inhibit 10
CC1CCCCN1Cc1c(O)ccc2c(=O)c(-c3nc4ccccc4s3)c(N)oc12 (stereo not given)	none
COc1ccccc1-n1cc(-c2ccc(Cl)cc2)[nH]c1=O	none
COc1ccc(SCC(=O)c2cc(C)c(OC(=S)N(C)C)c(C)c2)cc1	none
O=C(Nc1scc(-c2cccs2)c1C(=O)O)c1cccs1	Yeast lifespan up 35
CCN(CC(O)Cn1c2ccccc2c2ccccc21)S(=O)(=O)c1ccc(F)cc1 (stereo not given)	RAM inhibit 11
CC(C)OCCCNC(=O)c1c(N)n(/N=C/c2cccs2)c2nc3ccccc3nc12	RAM inhibit 10.8
COc1ccc(/C=C2\C(=O)ON=C2c2cccc([N+](=O)[O-])c2)cc1	none (no result: Yeast growth inh, Yeast lifespan up, SDO1 yeast rescue)
CCCNC(=O)OCc1cccnc1Sc1ccc(C)cc1	none (no result: Yeast growth inh, Yeast lifespan up, SDO1 yeast rescue)
CN=c1scc(-c2cccs2)n1/N=C/c1ccccc1O	RAM inhibit 8.9
CCC(C)c1ccccc1NC(=O)C(C)N(C)Cc1cccc(OC)c1 (stereo not given)	none (no result: Yeast growth inh, Yeast lifespan up, SDO1 yeast rescue)
CS(=O)(=O)N1CCCC(C(=O)NC2CCCCCCC2)C1 (stereo not given)	none
CC(=O)OCC(OC(C)=O)C(OC(C)=O)C(OC(C)=O)C(=O)Nc1ccccc1 (stereo not given)	none (no result: Yeast growth inh, Yeast lifespan up, SDO1 yeast rescue)
Cc1ccc(S(=O)(=O)C/N=C(/NC(=S)N(c2ccccc2)c2ccccc2)c2ccccc2)cc1	Yeast lifespan up 46
O=C(Nc1ccc(N2C(=O)CCC2=O)cc1Cl)c1cccs1	none (no result: Yeast growth inh, Yeast lifespan up, SDO1 yeast rescue)
COc1cccc(N2CCN(C(=O)CCCCCNc3nc(=S)[nH]c4ccccc34)CC2)c1	none (no result: Yeast growth inh, Yeast lifespan up, SDO1 yeast rescue)
N#C/C(=C(/O)COC(=O)CSc1ccc2ccccc2c1)c1nc2ccccc2[nH]1	none
Cc1ccc(NC(=O)c2cc(N3C(=O)C=CC3=O)ccc2Cl)cc1C	none
Cn1nccc1C(=O)OCC(=O)Nc1nc(-c2ccccc2)cs1	RAM inhibit 9.4
CCCCCCCCCOC(=O)C(CC(=O)O)N1CCOCC1 (stereo not given)	Yeast lifespan up 29
COc1ccc(OC)c(/C=N/N(C)c2ccccc2)c1	none
Cc1ccnc(NC(=O)Nc2ccc3c(c2)OCO3)c1	none (no result: Yeast growth inh, Yeast lifespan up, SDO1 yeast rescue)
CC(C)C[C@H](NC(=O)c1nc[nH]c1C(=O)NCCCCCNC(=O)OC(C)(C)C)C(=O)OCc1ccccc1	RAM inhibit 10 (no result: Yeast growth inh, Yeast lifespan up, SDO1 yeast rescue)
O=C(CNC(=O)c1cccs1)OCC(=O)c1ccccc1Cl	none (no result: Yeast growth inh, Yeast lifespan up, SDO1 yeast rescue)
COc1cc(C(=O)NNC(=S)Nc2ccc(S(N)(=O)=O)cc2)cc(OC)c1OC	none (no result: Yeast growth inh, Yeast lifespan up, SDO1 yeast rescue)
N#Cc1ccccc1S(=O)c1ccccc1C(=O)Nc1ccccc1 (stereo not given)	none (no result: Yeast growth inh, Yeast lifespan up, SDO1 yeast rescue)
CCn1nc(C)c(CN2CCc3c([nH]c4ccccc34)C2c2ccc(F)c(OC)c2)c1C (stereo not given)	none (no result: Yeast growth inh, Yeast lifespan up, SDO1 yeast rescue)
Cc1nn(C)c(C)c1C1Nc2ccccc2C(=O)N1O (stereo not given)	none (no result: Yeast lifespan up)
COc1cc(CN2CCCC(CO)(Cc3cccc(Cl)c3)C2)cc2c1OCO2 (stereo not given)	none (no result: Yeast growth inh, Yeast lifespan up, SDO1 yeast rescue)
C=CCn1c(SCC(=O)Nc2cc(C)on2)nc2sc3c(c2c1=O)CCCC3	none
O=C(O/N=C/C1=C(Cl)c2ccccc2CC1)c1ccc(F)cc1	RAM inhibit 9.5
NNC(=O)c1ccc(COc2ccc3c(c2)CCC3)o1	Yeast growth inh 91
Cc1noc(NS(=O)(=O)c2ccc(N/C=C\C(=O)c3ccc(F)cc3)cc2)c1C	RAM inhibit 8.6 (no result: Yeast growth inh, Yeast lifespan up, SDO1 yeast rescue)
O=C(/C=C/c1cccc([N+](=O)[O-])c1)c1cccs1	Yeast lifespan up 28
N/C(=N\NC(=O)c1sccc1OCc1ccc(Cl)cc1Cl)c1ccccn1	RAM inhibit 8.7 (no result: Yeast growth inh, Yeast lifespan up, SDO1 yeast rescue)
CCOc1ccc(NCc2nc3ccccc3n2CCOc2ccccc2)cc1	Yeast growth inh 48, Yeast lifespan up 42
COC(=O)C1=C(C)NC(=O)/C1=C\N(C)C	none (no result: Yeast growth inh, Yeast lifespan up, SDO1 yeast rescue)
COC(CNC(=O)c1cccc(-n2c(=S)[nH]c3cc(Cl)ccc3c2=O)c1)OC	none (no result: Yeast growth inh, Yeast lifespan up, SDO1 yeast rescue)
CC(C)c1ccccc1NC(=O)COC(=O)c1cc(=O)[nH]c(=O)[nH]1	none (no result: Yeast growth inh, Yeast lifespan up, SDO1 yeast rescue)
O=C(/C=C/c1cccs1)Nc1scc(-c2ccccc2)c1C(=O)O	none (no result: Yeast growth inh, Yeast lifespan up, SDO1 yeast rescue)
